The test system of test [1] is A549. Put plainly: Induction of autophagy in human A549 cells assessed as accumulation of acidic vesicles at 10 uM after 48 hrs by acridine orange staining-based fluorescence microscopic analysis. The class given is functional, cell-based. In outline: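 Acidic vesicles in A549 cells after 10 µM exposure for 48 h. Cells stained with acridine orange (100 µg/mL) for 1 min at room temperature, then imaged by fluorescence microscopy at 200×.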

Test [2] has as its system A549. Put plainly: Induction of apoptosis in human A549 cells assessed as chromatin condensation at 10 uM after 48 hrs by Hoechst 33258 staining-based fluorescence microscopic analysis. The test is classed as functional, cell-based. In outline: (§1)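 A549 cells seeded 24 h, then treated at 10 µM for 48 h in 1% serum RPMI-1640 against a 0.1% DMSO control. Fixed in 4% paraformaldehyde for 10 min at room temperature and stained with Hoechst 33258 (2 µg/mL) for 20 min. Nuclear morphology was scored by fluorescence microscopy at 200×.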

For test [3], the system named is A549. The test can be described thus: Induction of apoptosis in human A549 cells assessed as appearance of apoptotic bodies at 10 uM after 48 hrs by Hoechst 33258 staining-based fluorescence microscopic analysis. The class given is functional, cell-based. In outline: as §1
For test [4], the system named is A549. The test can be described thus: Cytotoxicity against human A549 cells assessed as growth inhibition at 1 to 10 uM by sulforhodamine B assay. The test is classed as functional, cell-based. The conditions noted are these: TDE = time-dependent effect. In a few lines:
(§2)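 A549 cells seeded 24 h in RPMI-1640 with 10% bovine calf serum, then exposed in 1% serum medium to 1, 5 and 10 µM for 24 h and 48 h. 0.1% DMSO served as control and 5-FU as positive control. Viability by SRB staining, absorbance 540 nm, calculated relative to DMSO control. Mean ± SEM, n = 3, Student's t-test.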
For orientation: In SRB staining, fixed cells bind dye roughly in proportion to their protein.

In test [5] the test system is A549. The test can be described thus: Induction of necrosis in human A549 cells at 10 uM after 48 hrs by LDH assay. The test is classed as functional, cell-based. In outline: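 Necrosis read-out: A549 cells exposed to 10 µM or 0.1% DMSO control for 48 h. Culture medium was collected and LDH activity measured with a commercial kit. Mean ± SEM, n = 3, Student's t-test.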

In test [6] the test system is A549. Put plainly: Cytotoxicity against human A549 cells assessed as growth inhibition after 24 to 48 hrs by sulforhodamine B assay. The test is classed as functional, cell-based. In outline:
as §2

Test [7] has as its system A549. The test can be described thus: Induction of apoptosis in human A549 cells assessed as nuclear fragmentation at 10 uM after 48 hrs by Hoechst 33258 staining-based fluorescence microscopic analysis. The test is classed as functional, cell-based. In a few lines: as §1
Test [8] has as its system A549. The test can be described thus: Induction of autophagic flux in human A549 cells assessed as decrease in p62 protein level at 5 to 10 uM after 24 hrs by Western blotting analysis. The class given is functional, cell-based. (In western blotting, separated proteins are transferred to a membrane and probed.)
Test [9] deals with A549. Put plainly: Cell cycle arrest in human A549 cells assessed as accumulation at S phase at 10 uM after 48 hrs by propidium iodide staining-based flow cytometric analysis (reference value: 35.18%). The test is classed as functional. Background: A flow cytometer gives signals particle by particle.
The test system of test [10] is A549. The test can be described thus: Cell cycle arrest in human A549 cells assessed as accumulation at G2 phase at 10 uM after 48 hrs by propidium iodide staining-based flow cytometric analysis (reference value: 10.32%). The class given is functional.
Test [11] deals with A549. The test can be described thus: Cell cycle arrest in human A549 cells assessed as accumulation at G1 phase at 10 uM after 48 hrs by propidium iodide staining-based flow cytometric analysis (reference value: 54.5%). The class given is functional.
Test [12] relates to A549. The test can be described thus: Induction of autophagosome formation in human A549 cells assessed as LC3-2 to LC3-1 ratio at 5 to 10 uM after 24 hrs by Western blotting analysis. The test is classed as functional, cell-based.
Test [13] relates to A549. Put plainly: Cell cycle arrest in human A549 cells assessed as accumulation at G2/G1 phase at 10 uM after 48 hrs by propidium iodide staining-based flow cytometric analysis (reference value: 1.91%). The test is classed as functional.
In test [14] the test system is A549. The test can be described thus: Induction of autophagosome formation in human A549 cells assessed as conversion of LC3-1 to LC3-2 at 5 to 10 uM after 24 hrs by Western blotting analysis. The class given is functional, cell-based.
Test [15] relates to A549. The test can be described thus: Cytotoxicity against human A549 cells assessed as growth inhibition at 1 to 10 uM after 48 hrs by sulforhodamine B assay relative to control. The class given is functional. In a few lines: as §2
Test [16] relates to A549. Put plainly: Induction of autophagosome formation in human A549 cells assessed as increase in LC3-2 protein level at 5 to 10 uM after 24 hrs by Western blotting analysis. The test is classed as functional, cell-based.

Activity calls are given as the source filed them. No cut-off for these calls is given here.

As a reminder, the IC50 is the midpoint of a concentration-inhibition curve. Turning to `COc1ccc(-c2cc(C(=O)NO)n(Cc3ccccc3)n2)cc1`, the outcome in [1] was Active. The outcome in test [2], in [3], in [5] and in test [7] was inactive. The “growth inhibition (GI)” value in test [4] was “tde”; in test [6] it was “Dose-dependent effect”. The IC50 in [6] stood at 6.77 µM.

With `O=c1[nH]cc(F)c(=O)[nH]1` [FLUOROURACIL], the IC50 in [6] was 1.65 µM.

Consider `O=C(NO)c1cc(-c2ccccc2)nn1Cc1ccc([N+](=O)[O-])cc1`, for which the outcome in test [1] was Active. The result in test [2], in test [3], in [5] and in test [7] was inactive. The “growth inhibition (GI)” value in test [4] is “tde”; in test [6] it was “Dose-dependent effect”. In test [6], the IC50 was 6 µM.

As to `CC(C)(C)c1ccc(Cn2nc(-c3ccc(Cl)cc3)cc2C(=O)NO)cc1`, the result in test [1], in [8], in test [12], in [14] and in test [16] was Active. Also, the Activity in test [9] stood at 21.27%; in [10], 0%; in [11], 78.73%; in [13], 1.96%. The result in test [2], in [3], in test [5] and in test [7] was inactive. Also, the figures for the “growth inhibition (GI)” value in [4], in test [15] and in [6] were “tde”, “<=70%” and “Dose-dependent effect”, respectively. Besides, in test [6], the IC50 was 1.82 µM.

Regarding `CC(C)(C)c1ccc(Cn2nc(-c3ccccc3)cc2C(=O)NO)cc1`, the outcome in [1], in test [8], in [12], in [14] and in test [16] was Active. Further, the Activity was determined as 24.87% in [9], 2.32% in test [10], 72.8% in test [11] and 1.8% in test [13]. Besides, the result in test [2], in test [3], in test [5] and in test [7] was inactive. Also, the “growth inhibition (GI)” value in [4] is “tde”; in test [15], “<=70%”; in test [6], “Dose-dependent effect”. For the same molecule, the IC50 in test [6] turned out to be 1.72 µM.

For the molecule `O=C(NO)c1cc(-c2ccccc2)nn1Cc1ccccc1`, in test [1], the outcome was Active. Further, the result in test [2], in [3], in test [5] and in test [7] was inactive. The “growth inhibition (GI)” value in [4] is “tde”; in test [6], “Dose-dependent effect”. In addition, the IC50 in [6] came out at 5.6 µM.

Regarding `COc1ccc(-c2cc(C(=O)NO)n(Cc3ccc(Cl)nc3)n2)cc1`, the result in test [1] and in [5] was Active. Further, the result in test [2], in [3] and in test [7] was inactive. Also, the “growth inhibition (GI)” value in [4] is “tde”; in test [6], “Dose-dependent effect”. Moreover, in [6], the IC50 amounted to 8.56 µM.

With `COc1ccc(-c2cc(C(=O)NO)n(Cc3ccc([N+](=O)[O-])cc3)n2)cc1`, in test [1], the result was Active. For the same molecule, the outcome in test [2], in test [3], in [5] and in [7] was inactive. Also, the “growth inhibition (GI)” value was “tde” in test [4] and “Dose-dependent effect” in test [6]. Moreover, the IC50 in test [6] is 7.11 µM.

Regarding `O=C(NO)c1cc(-c2ccc(Cl)cc2)nn1Cc1ccc([N+](=O)[O-])cc1`, the outcome in test [1] was Active. In addition, the outcome in [2], in test [3], in test [5] and in test [7] was inactive. For the same molecule, the “growth inhibition (GI)” value is “tde” in test [4] and “Dose-dependent effect” in test [6]. Moreover, the IC50 in test [6] turned out to be 7.78 µM.

For `COc1ccc(-c2cc(C(=O)NO)n(Cc3ccc(C(C)(C)C)cc3)n2)cc1`, the outcome in test [1] and in test [5] was Active. In addition, the outcome in test [2], in test [3] and in test [7] was inactive. Besides, the “growth inhibition (GI)” value in test [4] was “tde”; in test [15] it was “<=70%”; in test [6], “Dose-dependent effect”. In test [6], the IC50 is 2.56 µM.

`O=C(NO)c1cc(-c2ccc(Cl)cc2)nn1Cc1ccccc1`: in test [1], the outcome was Active. For the same molecule, the outcome in test [2], in test [3], in [5] and in test [7] was inactive. For the same molecule, the “growth inhibition (GI)” value in [4] was “tde”; in [6], “Dose-dependent effect”. Also, the IC50 in [6] worked out at 4.44 µM.

For `O=C(NO)c1cc(-c2ccccc2)nn1Cc1ccc(Cl)nc1`, the result in [1] was Active. Also, the result in test [2], in test [3], in test [5] and in test [7] was inactive. For the same molecule, the “growth inhibition (GI)” value is “tde” in test [4] and “Dose-dependent effect” in test [6]. Moreover, the IC50 in [6] was found to be 8.5 µM.

`O=C(NO)c1cc(-c2ccc(Cl)cc2)nn1Cc1ccc(Cl)nc1`: the outcome in test [1], in test [8], in test [12], in test [14] and in test [16] was Active. For the same molecule, the Activity in test [9] is reported as 28.09%; in test [10], 0%; in [11], 71.91%; in test [13] it was 1.84%. The result in test [2], in test [3], in [5] and in test [7] was inactive. Moreover, the “growth inhibition (GI)” value in test [4] is “tde”; in test [15], “<=70%”; in test [6], “Dose-dependent effect”. In addition, the IC50 in test [6] turned out to be 4.21 µM.

Values taken from ChEMBL document CHEMBL3286151, “Biological activities of novel pyrazolyl hydroxamic acid derivatives against human lung cancer cell line A549” (Eur J Med Chem, 2014).
